The test system of data set [1] is Mus musculus. Briefly: Area under curve(AUC) was measured in mice after oral administration. Further details: concentration or dose not given beside the values; unit not given here. The format is ADME, organism-based. The following applies: in vivo. The essentials:
(§1)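 Male Swiss-Webster mice (20 ± 2 g) were given a single 50 mg/kg oral dose by gavage. Blood concentrations and urine levels were measured by microbiological assay, and urinary recovery was taken over 0–6 h.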

The subject of data set [2] is Mus musculus. Nature of the data set: (§2) Cmax was measured in mice after an oral dose of 50 mg/kg. The format is ADME, organism-based. The conditions noted are these: in vivo. More on the design: dose 50 mg/kg, route oral. In short, it runs like this:
as §1

Data set [3] is filed under the species Mus musculus. Nature of the data set: Percentage of dose recovered after 0-6 hr in the urine of mice was measured. It counts as ADME, organism-based. The following applies: in vivo. In short, it runs like this:
as §1

The nature of data set [4]: Half life was measured. The format is ADME. The essentials:
as §1

Data set [5] concerns Escherichia coli. Nature of the data set: Minimum inhibitory concentration (MIC) against Escherichia coli by 2-fold microdilution technique. It counts as functional. The essentials: (§3)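 For each organism, an overnight culture was grown in Mueller-Hinton broth at 37 °C. Twofold microtiter dilutions in Nutrient Broth covered 0.005–125 µg/mL. Each well received about 10^4 organisms, and plates were incubated 18 h at 37 °C. MIC was the lowest concentration giving no visible growth.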
For orientation: Broth dilution looks for growth in wells or tubes with falling amounts of substance.

For data set [6], the system named is Escherichia coli. Nature of the data set: Minimum inhibitory concentration (MIC) […] against Escherichia coli. The format is functional. In short, it runs like this: as §3
Data set [7] concerns Haemophilus influenzae. Briefly: Minimum inhibitory concentration (MIC) against Haemophilus influenzae by 2-fold microdilution technique. The format is functional. In short, it runs like this:
as §3

Data set [8] has as its system Klebsiella pneumoniae. Briefly: Minimum inhibitory concentration (MIC) against Klebsiella pneumoniae by 2-fold microdilution technique. It counts as functional. In short, it runs like this:
as §3

Data set [9] has as its system Streptococcus pneumoniae. Nature of the data set: Protective dose (PD50) against Streptococcus pneumoniae infected mice. The format is functional. The essentials: (§4)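 Male Swiss-Webster mice (20 ± 2 g) were challenged intraperitoneally with enough bacteria to kill untreated controls within 72 h. Drug was given orally by gavage twice: at 0 and 2 h after E. coli challenge, or at 1 and 3.5 h after S. pneumoniae challenge. PD50 is the dose in mg/kg per dose that protects 50% of animals.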

Data set [10] concerns Proteus mirabilis. Nature of the data set: Minimum inhibitory concentration (MIC) against Proteus mirabilis by 2-fold microdilution technique. The format is functional. In short, it runs like this: as §3
In data set [11] the test system is Streptococcus pneumoniae. Briefly: Minimum inhibitory concentration (MIC) against Streptococcus pneumoniae by 2-fold microdilution technique. It counts as functional. The essentials:
as §3

Data set [12] has as its system Streptococcus pneumoniae. Briefly: Minimum inhibitory concentration (MIC) […] against Streptococcus pneumoniae. The format is functional. In short, it runs like this: as §3
Data set [13] concerns Enterococcus faecalis. Nature of the data set: Minimum inhibitory concentration (MIC) against Streptococcus faecalis by 2-fold microdilution technique. The format is functional. The essentials: as §3
Data set [14] has as its system Streptococcus pyogenes. Briefly: Minimum inhibitory concentration (MIC) against Streptococcus pyogenes by 2-fold microdilution technique. It counts as functional. In short, it runs like this: as §3
Data set [15] concerns Staphylococcus aureus. Nature of the data set: Minimum inhibitory concentration (MIC) against Staphylococcus aureus by 2-fold microdilution technique. The format is functional. In short, it runs like this: as §3
Data set [16] deals with Mus musculus. Briefly: Area under curve(AUC) was measured in mice after oral administration (50 mg/kg). It counts as ADME, organism-based. The conditions noted are these: in vivo. In short, it runs like this: as §1
A short description of data set [17]: as §2. The format is ADME, organism-based. More on the design: dose 50 mg/kg, route oral. The conditions noted are these: mouse, in vivo. The essentials: as §1
In data set [18] the test system is Escherichia coli. Nature of the data set: Protective dose (PD50) against Escherichia coli infected mice. The format is functional. The following applies: read-out: PD50. In short, it runs like this:
as §4

Setting [19] is: Escherichia coli, read-out: MIC.
Where [20] appears, read: Streptococcus pneumoniae, read-out: MIC.

In brackets after ≈: the same amount, converted by molar mass.

As a reminder, the Cmax is the maximum level reached in the sampled fluid or tissue. For `C/C=C/C1=C(C(=O)O)N2C(=O)[C@@H](NC(=O)[C@H](N)c3ccc(O)cc3)[C@H]2SC1.O` (relative stereo; 57) [CEFPROZIL, (E)-], the AUC in [1] turned out to be 45. In addition, the peak concentration (Cmax) in data set [2] was 35000 ng/mL. Further, the “Urinary recovery (% of dose, 0-6 h)” value in data set [3] was 65%. The same compound showed a T1/2 in data set [4] of 47 min. Further, the MIC in [5] is 8 µg/mL; in data set [6], 8 µg/mL; in data set [7], 4 µg/mL; in data set [8], 8 µg/mL; in [10] it was 1 µg/mL; in data set [11] it was 0.06 µg/mL. The MIC in data set [12] is 0.06 µg/mL; in data set [13], 4 µg/mL; in data set [14], 0.03 µg/mL; in data set [15] it was 0.25 µg/mL. Further, in data set [9], the PD50 amounted to 0.5 mg/kg.
Usually half-life stands for the time needed for the level to fall by half in the phase considered. On to `C=CC1=C(C(=O)O)N2C(=O)[C@@H](NC(=O)[C@H](N)c3ccc(O)cc3)[C@H]2CO1`, for which, in data set [16], the AUC was found to be 30 µg/mL. Further, the concentration in data set [17] peaked (Cmax) at 26000 ng/mL. In addition, the “Urinary recovery (% of dose, 0-6 h)” value in data set [3] was found to be 73%. In data set [4], this compound had a half-life of 39 min. Also, the MIC is 2 µg/mL (≈ 5.57 µM) in [5] (setting [19]); 2 µg/mL (≈ 5.57 µM) in data set [6] (setting [19]); 1 µg/mL (≈ 2.78 µM) in [7] (Haemophilus influenzae, read-out: MIC); 8 µg/mL (≈ 22.3 µM) in data set [8] (Klebsiella pneumoniae, read-out: MIC); 0.5 µg/mL (≈ 1.39 µM) in [10] (Proteus mirabilis, read-out: MIC); 0.03 µg/mL (≈ 0.0835 µM) in [11] (setting [20]). Moreover, the MIC amounted to 0.03 µg/mL (≈ 0.0835 µM) in [12] (setting [20]); 0.5 µg/mL (≈ 1.39 µM) in data set [13] (Enterococcus faecalis, read-out: MIC); 0.016 µg/mL (≈ 0.0445 µM) in data set [14] (Streptococcus pyogenes, read-out: MIC); 0.13 µg/mL (≈ 0.362 µM) in [15] (Staphylococcus aureus, read-out: MIC). Also, the ED50 in data set [18] was found to be 2.1 mg/kg; in data set [9] (Streptococcus pneumoniae, read-out: PD50) it was 0.8 mg/kg.

The values above are taken from ChEMBL document CHEMBL1124257, “An examination of O-2-isocephems as orally absorbable antibiotics” (J Med Chem, 1988).
